# Measurements gathered from unrelated publications.
# Target: Cyclin-dependent kinase 2 (CDK2, Homo sapiens, UniProt P24941)
# Technique: competition with immobilised ligand
Structure (SMILES),assay,setting,remaining binding [%]
O=C(Nc1c[nH]nc1C(=O)NC1CCNCC1)c1cc(F)cc(F)c1,binding,1 µM,98
COc1cnc(Nc2cccc(S(N)(=O)=O)c2)nc1N1CCN(c2ccccc2)C(=O)C1,binding,1 µM,97
COc1ccc2c(c1)O[C@H](c1ccc(OC)c(OC)c1)C[C@@H]2NC(=O)C1(c2ccc3c(c2)OC(F)(F)O3)CC1,cell-free assay,1 µM,100
CNC(=O)[C@@H]1CC[C@@H](n2c(-c3ccc4cnccc4c3)nc3ccc(C(=O)NCc4cccc(C(N)=O)c4)cc32)C1,binding,1 µM,100
Cc1cnc(Nc2ccc(C(=O)N3CCC(N4CCCC4)CC3)cc2)nc1-c1cc2ccccc2s1,binding,1 µM,35
C[C@@H]1CN(c2ccc3ncc(-c4ccc5[nH]nc(C6CC6)c5c4)n3n2)C[C@H](C)O1,binding,0.5 µM,84
c1cncc(-c2cccc(Nc3nccc(NC4CCCCC4)n3)c2)c1,binding,10 µM,81
O=S(=O)(NC1CCC(c2cc(F)ccc2F)(S(=O)(=O)c2ccc(Cl)cc2)CC1)C(F)(F)F (stereo not shown),cell-free assay,1 µM,100
O=C(c1ccc(Nc2nccc(-c3cc4ccccc4s3)n2)cc1)N1CCC(N2CCCC2)CC1,binding,1 µM,84
CCN1CCN(Cc2ccc(C(=O)Nc3ccc(C)c(Oc4ccc5c(c4)CC(=O)N5)c3)cc2C(F)(F)F)CC1,binding,1 µM,82
CO[C@H]1CC[C@H](CNc2ccc(S(=O)(=O)NC(=O)c3ccc(N4CCN(CC5=C(c6ccc(Cl)cc6)CC(C)(C)CC5)CC4)cc3Oc3cnc4[nH]ccc4c3)cc2[N+](=O)[O-])CC1,cell-free assay,1 µM,100
CN(CCCC(F)(F)F)c1nccc(-c2cnn3ncccc23)n1,binding,1 µM,100
C[C@H](c1ccc(F)cc1)N(Cc1cccc(C(=O)O)c1)C(=O)c1cnc2ccccc2c1,cell-free assay,1 µM,100
O=C(c1ccc(Nc2ncc(Cl)c(-c3ccc(Cl)s3)n2)cc1)N1CCC(N2CCCC2)CC1,binding,1 µM,27
CC(C)(C)c1ccc(-c2nc(CBr)nn2-c2cccc(O)c2)cc1,cell-free assay,10 µM,90
Nc1cnc(N2CCc3cc(S(=O)(=O)Nc4c(F)cc(Cl)cc4F)cc(N4CCCC4=O)c32)nc1,cell-free assay,1 µM,100
